According to ChEMBL document CHEMBL2176968, “Identification of less lipophilic riminophenazine derivatives for the treatment of drug-resistant tuberculosis” (J Med Chem, 2012):
≈ marks a conversion by molar mass, not a printed value.

Columns and labels:
[1] = test system: Mycobacterium tuberculosis; experiment: Antimycobacterial activity against Mycobacterium tuberculosis H37Rv ATCC 27294 after 7 days by microplate Alamar blue assay; type: functional; conditions: H37Rv ATCC 27294, 168 h
Method in brief: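 Run in 96-well plates against M. tuberculosis H37Rv using the Alamar Blue read-out. The MIC was taken as the lowest concentration giving >90% growth inhibition.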

[2] = Selectivity index, ratio of IC50 for african green monkey Vero cells to MIC for Mycobacterium tuberculosis H37Rv ATCC 27294; type: functional
Mus musculus = experiment: Acute toxicity in mouse assessed as survival at 500 mg/kg, po measured for 7 days; type: organism-based; design: dose 500 mg/kg, route oral; conditions: in vivo, 168 h
Method in brief: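 Mice given one oral dose of 500 mg/kg, then observed for 7 days. The number of surviving mice was recorded.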

Vero = experiment: Cytotoxicity against african green monkey Vero cells after 48 hrs by MTT assay; type: cell-based; conditions: Chlorocebus sabaeus
Method in brief: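 Vero cells were exposed to compound. The IC50 was taken as the concentration inhibiting 50% of growth relative to an untreated control.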

[3] = Octanol-water partition coefficient, log P of the compound; type: physicochemical
[4] = Cmax in BALB/c mouse at 20 mg/kg, po; type: ADME, organism-based; design: dose 20 mg/kg, route oral; conditions: in vivo
[5] = Half life in BALB/c mouse at 20 mg/kg, po; type: ADME, organism-based; design: dose 20 mg/kg, route oral; conditions: in vivo
[6] = AUC (0 to 24 hrs) in BALB/c mouse at 20 mg/kg, po; type: ADME, organism-based; design: time < 24 hr, dose 20 mg/kg, route oral; conditions: plasma
[7] = Aqueous solubility of the compound in 100 ml buffer solution at pH 1.0; type: physicochemical
Method in brief: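 Solubility was measured in pH 1 buffer and reported in g/100 mL.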

[8] = Acute toxicity in mouse; type: organism-based; conditions: in vivo

| Compound | MIC [1] [µg/mL] | Selectivity Index [2] | Activity (Mus musculus) | IC50 (Vero) [µg/mL] | logP [3] | Cmax [4] [ng/mL] | half-life [5] [h] | AUC(0-t) at 24 h [6] [ng·h/mL] | solubility [7] [g] | LD50 [8] [mg/kg] |
| --- | --- | --- | --- | --- | --- | --- | --- | --- | --- | --- |
| COc1ncccc1Nc1cc2nc3ccccc3n(-c3ccc(Br)cc3)c-2c/c1=N\C1CCOCC1 | 0.02 (≈ 0.0359 µM) | 3200 | Non-toxic | > 64 |  |  |  |  |  |  |
| COc1ncccc1Nc1cc2nc3ccccc3n(-c3ccc(Br)cc3)c-2c/c1=N\C1CCC(OC)CC1 (configuration not stated) | 0.031 (≈ 0.053 µM) | 2065 | Non-toxic | > 64 |  |  |  |  |  |  |
| COC1CCC(/N=c2\cc3n(-c4ccc(Br)cc4)c4ccccc4nc-3cc2Nc2cccnc2C)CC1 (configuration not stated) | 0.015 (≈ 0.0264 µM) | 2788 | Toxic | 41.8 (≈ 73.6 µM) |  |  |  |  |  |  |
| COc1ncccc1Nc1cc2nc3ccccc3n(-c3ccc(OC(F)(F)F)cc3)c-2c/c1=N\C1CCC(OC)CC1 (configuration not stated) | 0.016 (≈ 0.0271 µM) | 4000 | Non-toxic | > 64 | 4.52 | 1300 | 41.2 | 24100 |  |  |
| COc1ncccc1Nc1cc2nc3ccccc3n(-c3ccc(Cl)cc3)c-2c/c1=N\C1CCOCC1 | 0.016 (≈ 0.0312 µM) | 4000 | Non-toxic | > 64 | 4.15 | 2010 | 6.62 | 33100 |  |  |
| COc1ncccc1Nc1cc2nc3ccccc3n(-c3ccc(Cl)cc3)c-2c/c1=N\C1CCC(OC)CC1 (configuration not stated) | 0.016 (≈ 0.0296 µM) | 4000 | Non-toxic | > 64 | 3.74 | 3010 | 7 | 43900 |  |  |
| COC1CCC(/N=c2\cc3n(-c4ccc(Cl)cc4)c4ccccc4nc-3cc2Nc2cccnc2C)CC1 (configuration not stated) | 0.011 (≈ 0.021 µM) | 3195 | Toxic | 35.1 (≈ 67.1 µM) |  |  |  |  |  |  |
| COC1CCC(/N=c2\cc3n(-c4ccc(Cl)cc4)c4ccccc4nc-3cc2Nc2ccc(C)nc2)CC1 (configuration not stated) | 0.016 (≈ 0.0305 µM) | 3180 | Non-toxic | 50.9 (≈ 97.1 µM) | 4.11 | 1560 | 16.1 | 22100 |  |  |
| COc1ncccc1Nc1cc2nc3ccccc3n(-c3ccc(F)cc3)c-2c/c1=N\C(C)C | 0.03 (≈ 0.0661 µM) | 2133 | Non-toxic | > 64 | 4.07 | 3020 | 17.5 | 52400 | 0.7 |  |
| COc1ncccc1Nc1cc2nc3ccccc3n(-c3ccc(F)cc3)c-2c/c1=N\C1CCC(OC)CC1 (configuration not stated) | 0.016 (≈ 0.0306 µM) | 4000 | Non-toxic | > 64 | 4.82 | 3650 | 7.9 | 45400 |  |  |
| Cc1ncccc1Nc1cc2nc3ccccc3n(-c3ccc(F)cc3)c-2c/c1=N\C1CCOCC1 | 0.026 (≈ 0.0542 µM) | 2462 | Toxic | > 64 |  |  |  |  |  |  |
| COC1CCC(/N=c2\cc3n(-c4ccc(F)cc4)c4ccccc4nc-3cc2Nc2cccnc2C)CC1 (configuration not stated) | 0.019 (≈ 0.0374 µM) | 3368 | Toxic | > 64 |  |  |  |  |  |  |
| COc1ncccc1Nc1cc2nc3ccccc3n(-c3ccc(C(F)(F)F)cc3)c-2c/c1=N\C(C)C | 0.029 (≈ 0.0576 µM) | 2207 | Non-toxic | > 64 |  |  |  |  |  |  |
| COc1ncccc1Nc1cc2nc3ccccc3n(-c3ccc(C(F)(F)F)cc3)c-2c/c1=N\C1CCOCC1 | 0.016 (≈ 0.0293 µM) | 4000 | Non-toxic | > 64 |  |  |  |  |  |  |
| COc1ncccc1Nc1cc2nc3ccccc3n(-c3ccc(C(F)(F)F)cc3)c-2c/c1=N\C1CCC(OC)CC1 (configuration not stated) | 0.016 (≈ 0.0279 µM) | 4000 | Non-toxic | > 64 |  |  |  |  |  |  |
| Cc1ncccc1Nc1cc2nc3ccccc3n(-c3ccc(C(F)(F)F)cc3)c-2c/c1=N\C1CCOCC1 | 0.011 (≈ 0.0208 µM) | 5818 | Toxic | > 64 |  |  |  |  |  |  |
| CC(C)/N=c1\cc2n(-c3ccc(Cl)cc3)c3ccccc3nc-2cc1Nc1cccnc1 | 0.03 (≈ 0.0682 µM) | 273 |  | 8.2 (≈ 18.6 µM) |  |  |  |  |  | 422 |
| CC(C)/N=c1\cc2n(-c3ccccc3)c3ccccc3nc-2cc1Nc1cccnc1 | 0.06 (≈ 0.148 µM) | 66 |  | 3.93 (≈ 9.69 µM) |  |  |  |  |  |  |
| Cc1ccc(-n2c3c/c(=N\C(C)C)c(Nc4cccnc4)cc-3nc3ccccc32)cc1 | 0.06 (≈ 0.143 µM) | 45 |  | 2.71 (≈ 6.46 µM) |  |  |  |  |  |  |
| CSc1ccc(-n2c3c/c(=N\C(C)C)c(Nc4cccnc4)cc-3nc3ccccc32)cc1 | 0.05 (≈ 0.111 µM) | 37 |  | 1.83 (≈ 4.05 µM) |  |  |  |  |  |  |
| CC(C)/N=c1\cc2n(-c3ccc(F)cc3)c3ccccc3nc-2cc1Nc1cccnc1 | 0.03 (≈ 0.0708 µM) | 208 |  | 6.25 (≈ 14.8 µM) |  |  |  |  |  |  |
| CC(C)/N=c1\cc2n(-c3ccc(C(F)(F)F)cc3)c3ccccc3nc-2cc1Nc1cccnc1 | 0.03 (≈ 0.0634 µM) | 655 |  | 19.7 (≈ 41.5 µM) |  |  |  |  |  |  |
| CC(C)/N=c1\cc2n(-c3ccc(OC(F)(F)F)cc3)c3ccccc3nc-2cc1Nc1cccnc1 | 0.03 (≈ 0.0613 µM) | 164 |  | 4.93 (≈ 10.1 µM) |  |  |  |  |  |  |
| CC(C)/N=c1\cc2n(-c3ccc(Br)cc3)c3ccccc3nc-2cc1Nc1cccnc1 | 0.02 (≈ 0.0413 µM) | 115 |  | 2.3 (≈ 4.75 µM) |  |  |  |  |  |  |
| CC(C)/N=c1\cc2n(-c3ccc(Cl)cc3)c3ccccc3nc-2cc1Nc1ccc(Cl)cc1 [CLOFAZIMINE] | 0.12 (≈ 0.253 µM) | 572 |  | 68.6 (≈ 145 µM) | 5.34 | 380 | 29.7 | 6960 |  | > 3000 |
